The target of assay [1] is Histamine H3 receptor (Rattus norvegicus, UniProt Q9QYN8). The experiment in a line: Displacement of [3H]RAMHA from rat histamine H3 receptor in rat cerebral cortex membranes. It counts as cell membranes, Membrane. The method, boiled down:
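Rat brain membranes (Kilpatrick method) incubated 45 min with 0.5 nM [3H]-(R)-α-methylhistamine and compound (0.03 nM–10 μM) in 50 mM Tris–HCl pH 7.4, 50 mM NaCl, 0.5 mM EDTA. Vacuum filtration, two ice-cold buffer rinses. Nonspecific binding with 10 μM thioperamide. pIC50 converted to pKi via Cheng–Prusoff; means ± SEM.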

The target of a further assay is Histamine H4 receptor (Homo sapiens, UniProt Q9H3N8). As to the kind of experiment: Displacement of [3H]histamine from human histamine H4 receptor expressed in GPCR97 transfected human SK-N-MC cells. The format is cell-based. An outline of the steps:
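Membranes of SK-N-MC cells stably expressing human H4, 60 min at room temperature with 10 nM [3H]-histamine, competitor 0.01 nM–10 μM. Filtration with two ice-cold Tris–HCl/EDTA washes. 10 μM histamine defined nonspecific binding. pKi derived from pIC50 by Cheng–Prusoff.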

Assay [2] deals with T1, Histamine H3 receptor (Homo sapiens, UniProt Q9Y5N1). As to the kind of experiment: Displacement of [3H]RAMHA from human histamine H3 receptor expressed in GPCR97 transfected human SK-N-MC cells. The format is cell-based. The method, boiled down: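 SK-N-MC cell membranes stably expressing human H3; 60 min at room temperature with 0.5 nM [3H]-(R)-α-methylhistamine, competitor 0.01 nM–10 μM. Filtration, two washes with ice-cold 50 mM Tris–HCl/5 mM EDTA. Nonspecific binding with 10 μM histamine. pIC50 from displacement curves converted to pKi by Cheng–Prusoff; means ± SEM.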
T1 sequence (Q9Y5N1 whole entry): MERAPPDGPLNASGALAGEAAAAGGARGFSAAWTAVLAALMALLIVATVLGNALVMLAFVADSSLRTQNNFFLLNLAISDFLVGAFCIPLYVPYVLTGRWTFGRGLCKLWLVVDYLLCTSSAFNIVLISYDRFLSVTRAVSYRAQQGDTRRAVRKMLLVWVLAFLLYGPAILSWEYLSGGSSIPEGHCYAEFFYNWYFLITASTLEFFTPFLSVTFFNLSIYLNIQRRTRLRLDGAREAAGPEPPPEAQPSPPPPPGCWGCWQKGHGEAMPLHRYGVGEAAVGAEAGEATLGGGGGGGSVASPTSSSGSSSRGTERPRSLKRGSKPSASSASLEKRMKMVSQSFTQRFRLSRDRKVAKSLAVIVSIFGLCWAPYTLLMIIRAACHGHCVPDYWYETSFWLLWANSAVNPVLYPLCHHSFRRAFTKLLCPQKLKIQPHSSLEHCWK
For orientation: In a radioligand displacement assay an active substance lowers the binding of a labelled ligand.

In assay [3] the target is Histamine H2 receptor (Cavia porcellus) (UniProt P47747). As to the kind of experiment: Antagonist activity at histamine H2 receptor in guinea pig spontaneously beating isolated atria assessed as changes in rate of spontaneous beating at 1 uM by cardiotachograph analysis.
Histamine H2 receptor (Cavia porcellus), sequence (P47747 whole entry): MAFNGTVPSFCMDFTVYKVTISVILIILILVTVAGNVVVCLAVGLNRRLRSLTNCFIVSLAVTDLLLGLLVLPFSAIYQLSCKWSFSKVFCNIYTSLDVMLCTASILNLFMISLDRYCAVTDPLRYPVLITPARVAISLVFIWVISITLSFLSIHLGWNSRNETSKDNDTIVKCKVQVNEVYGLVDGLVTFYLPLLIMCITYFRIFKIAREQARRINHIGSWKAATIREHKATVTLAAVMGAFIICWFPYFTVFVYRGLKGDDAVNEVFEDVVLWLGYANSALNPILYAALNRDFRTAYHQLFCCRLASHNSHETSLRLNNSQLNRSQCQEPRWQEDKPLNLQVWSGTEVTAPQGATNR
Assay [4] concerns the target T1, Histamine H3 receptor. As to the kind of experiment: Antagonist activity at human histamine H3 receptor expressed in human SK-N-MC cells assessed as inhibition of (R)-alpha-methylhistamine-induced effect after 6 hrs by beta-galactosidase reporter gene assay. The format is functional, cell-based. The method, boiled down: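 SK-N-MC cells expressing human H3 receptor and a β-galactosidase reporter; compounds (1 nM–10 µM) added 10 min before (R)-α-methylhistamine (0.1–100 nM), forskolin 5 µM added 5 min after compound. Incubated 6 h at 37 °C, cells lysed, chlorophenol red β-D-galactopyranoside colour read at 570 nm. Response as % agonist maximum; pKB by Furchgott equation, or pD2' by Van Rossum for non-surmountable antagonism; mean ± SEM.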

The target of assay [5] is Histamine H1 receptor (Cavia porcellus) (UniProt P31389). The experiment in a line: Antagonist activity at histamine H1 receptor in guinea pig longitudinally mounted ileum assessed as […] up to 10 uM […]. The format is functional, tissue-based.
Histamine H1 receptor (Cavia porcellus), sequence (P31389 whole entry): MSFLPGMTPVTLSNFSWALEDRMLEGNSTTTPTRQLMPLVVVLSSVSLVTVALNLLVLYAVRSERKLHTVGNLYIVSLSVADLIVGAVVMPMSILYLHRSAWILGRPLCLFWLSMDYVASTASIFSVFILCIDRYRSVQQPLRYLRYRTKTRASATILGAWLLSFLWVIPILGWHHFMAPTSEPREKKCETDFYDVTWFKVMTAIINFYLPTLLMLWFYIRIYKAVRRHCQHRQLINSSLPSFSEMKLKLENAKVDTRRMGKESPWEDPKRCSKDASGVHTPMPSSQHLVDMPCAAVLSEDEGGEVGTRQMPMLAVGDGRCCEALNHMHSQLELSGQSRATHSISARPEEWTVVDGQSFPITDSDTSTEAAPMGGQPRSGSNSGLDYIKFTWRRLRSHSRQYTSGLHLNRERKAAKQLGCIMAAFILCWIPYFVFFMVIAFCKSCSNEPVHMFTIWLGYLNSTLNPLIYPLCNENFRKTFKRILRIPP
Assay [6] deals with Histamine H2 receptor (Cavia porcellus) (UniProt P47747). Conditions: Ileum.
Assay [7] concerns the target Neuronal acetylcholine receptor subunit alpha-7 (Homo sapiens) (UniProt P36544). The experiment in a line: Displacement of [125I]alpha-bungarotoxin from human alpha7 nicotinic receptor at 1 uM by scintillation counting. The method, boiled down:
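Membrane homogenates bearing human α7 nicotinic receptor (20 µg protein) incubated 120 min at 37 °C with 0.05 nM [125I]α-bungarotoxin in 50 mM K2HPO4/KH2PO4 pH 7.4, 10 mM MgCl2, 0.1% BSA. Nonspecific binding with 1 µM α-bungarotoxin. Filtration on PEI-soaked glass fibre, scintillation counting; % inhibition of specific binding, duplicate.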

Calls of active or inactive are those of the source. The calls are words filed in the database; no cut-off is given here.

These results are taken from ChEMBL document CHEMBL1932989, “Dibasic biphenyl H3 receptor antagonists: Steric tolerance for a lipophilic side chain” (Eur J Med Chem, 2012).

Histamine H4 receptor, sequence (Q9H3N8 whole entry): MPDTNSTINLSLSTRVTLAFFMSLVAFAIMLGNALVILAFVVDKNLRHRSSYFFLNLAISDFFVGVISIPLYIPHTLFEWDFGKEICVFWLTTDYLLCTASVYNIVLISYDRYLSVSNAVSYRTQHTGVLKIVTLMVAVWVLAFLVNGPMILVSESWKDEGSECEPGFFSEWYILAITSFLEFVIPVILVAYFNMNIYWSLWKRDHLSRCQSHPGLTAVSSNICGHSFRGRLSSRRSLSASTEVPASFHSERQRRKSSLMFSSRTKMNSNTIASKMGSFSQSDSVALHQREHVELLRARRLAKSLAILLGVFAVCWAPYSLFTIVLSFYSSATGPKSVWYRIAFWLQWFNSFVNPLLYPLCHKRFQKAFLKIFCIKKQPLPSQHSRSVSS
Histamine H3 receptor (Rattus norvegicus, UniProt Q9QYN8), sequence (Q9QYN8 whole entry): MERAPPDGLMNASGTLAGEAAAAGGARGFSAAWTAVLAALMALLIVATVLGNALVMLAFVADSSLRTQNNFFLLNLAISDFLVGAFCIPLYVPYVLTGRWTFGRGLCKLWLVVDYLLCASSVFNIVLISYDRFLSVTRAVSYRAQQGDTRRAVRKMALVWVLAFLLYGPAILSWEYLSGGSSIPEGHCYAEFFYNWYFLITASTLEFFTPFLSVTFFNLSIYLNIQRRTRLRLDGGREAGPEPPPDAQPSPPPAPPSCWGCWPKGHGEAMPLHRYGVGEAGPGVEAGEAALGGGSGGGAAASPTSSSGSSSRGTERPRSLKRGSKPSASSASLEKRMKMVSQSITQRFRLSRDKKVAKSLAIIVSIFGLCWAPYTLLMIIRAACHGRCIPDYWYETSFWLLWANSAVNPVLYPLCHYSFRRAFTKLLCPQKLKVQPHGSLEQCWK
Neuronal acetylcholine receptor subunit alpha-7 (Homo sapiens), sequence (P36544 whole entry): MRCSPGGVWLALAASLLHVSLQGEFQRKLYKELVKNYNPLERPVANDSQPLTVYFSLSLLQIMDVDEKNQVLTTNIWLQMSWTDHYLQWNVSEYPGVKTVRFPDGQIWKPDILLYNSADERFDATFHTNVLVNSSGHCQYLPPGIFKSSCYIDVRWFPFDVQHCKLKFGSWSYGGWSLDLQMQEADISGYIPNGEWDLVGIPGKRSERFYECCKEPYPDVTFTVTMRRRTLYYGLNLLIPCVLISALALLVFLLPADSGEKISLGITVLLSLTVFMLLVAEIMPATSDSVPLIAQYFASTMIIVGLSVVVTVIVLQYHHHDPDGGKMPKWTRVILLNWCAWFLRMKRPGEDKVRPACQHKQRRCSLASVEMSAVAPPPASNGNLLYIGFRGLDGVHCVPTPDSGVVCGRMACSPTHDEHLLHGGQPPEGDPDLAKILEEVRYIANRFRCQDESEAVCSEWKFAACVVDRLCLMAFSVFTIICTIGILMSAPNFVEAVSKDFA

The Ki is a dissociation constant, usually derived from enzyme kinetics or from competition with a known ligand. With `CCCCCc1ccc(-c2ccc(CN3CCCCC3)cc2)cc1`, the results for the Ki on Histamine H3 receptor [1], at Histamine H4 receptor and at Histamine H3 receptor [2] were 60300 nM, at least 31600 nM and 12900 nM, respectively. The result in assay [3] was inactive.

By pKb is commonly meant −log10 of the Kb, conventionally taken in molar units. `CCCC[C@H](c1ccc(-c2ccc(CN3CCCCC3)cc2)cc1)N1CCCC[C@@H]1C`: the Ki on Histamine H3 receptor [1] is 26.3 nM; on Histamine H4 receptor it was at least 31600 nM; at Histamine H3 receptor [2] it was 3.02 nM. On Histamine H3 receptor [4], the pKb is 8.91. Also, the result in assay [5] and in assay [3] was inactive.

For the compound `C[C@@H]1CCCN1Cc1ccc(-c2ccc(CN3CCCCC3)cc2)cc1`, the results for the Ki on Histamine H3 receptor [1], at Histamine H4 receptor and on Histamine H3 receptor [2] were 3.55 nM, at least 31600 nM and 1.48 nM, respectively. The pKb on Histamine H3 receptor [4] turned out to be 9.16. In addition, the result in assay [5] and in assay [3] was inactive.

Turning to `C[C@@H]1CCCN1Cc1ccc(-c2ccc(C(Cc3ccccc3)N3CCCCC3)cc2)cc1` (mixture of isomers), the inhibition constant (Ki) on Histamine H3 receptor [1] is 29.5 nM; on Histamine H4 receptor, at least 31600 nM; at Histamine H3 receptor [2], 5.62 nM. In addition, the pKb at Histamine H3 receptor [4] amounted to 8.87. In addition, the outcome in assay [5] and in assay [3] was inactive.

Consider `CCCC[C@@H](c1ccc(-c2ccc(CN3CCCCC3)cc2)cc1)N1CCCC[C@@H]1C`, for which the Ki is 26.3 nM at Histamine H3 receptor [1], at least 31600 nM on Histamine H4 receptor and 2.45 nM at Histamine H3 receptor [2]. Moreover, the pKb on Histamine H3 receptor [4] was found to be 8.94. Further, the result in assay [5] and in assay [3] was inactive.

For `COCCC[C@@H](c1ccc(-c2ccc(CN3CCCCC3)cc2)cc1)N1CCC[C@@H]1C`, the values for the Ki on Histamine H3 receptor [1], on Histamine H4 receptor and on Histamine H3 receptor [2] were 1.78 nM, at least 31600 nM and 0.871 nM, respectively. Besides, on Histamine H3 receptor [4], the pKb amounted to 10. Also, the result in assay [5] and in assay [3] was inactive.

As to `CCCC[C@H](c1ccc(-c2ccc(CN3CCCCC3)cc2)cc1)N1CCC[C@H]1C`, the figures for the Ki at Histamine H3 receptor [1], on Histamine H4 receptor and at Histamine H3 receptor [2] were 12.6 nM, at least 31600 nM and 2.45 nM, respectively. Besides, the pKb on Histamine H3 receptor [4] was determined as 8.8; in assay [6] it was 5.13. The outcome in assay [5] was inactive.

Consider `CCCCC(c1ccc(-c2ccc(CN3CCCCC3)cc2)cc1)N1CCCCC1` (racemic), for which the results for the Ki at Histamine H3 receptor [1], on Histamine H4 receptor and at Histamine H3 receptor [2] were 4.27 nM, at least 31600 nM and 1.29 nM, respectively. Besides, on Histamine H3 receptor [4], the pKb was 8.81. Also, the outcome in assay [5] and in assay [3] was inactive.

In the case of `COc1ccc(OCCC[C@H](c2ccc(-c3ccc(CN4CCCCC4)cc3)cc2)N2CCC[C@@H]2C)cc1`, the Ki on Histamine H3 receptor [1] is 6.61 nM; at Histamine H4 receptor, at least 31600 nM; on Histamine H3 receptor [2], 1.26 nM. Further, the negative-log Kb (pKb) at Histamine H3 receptor [4] came to 8.71. Moreover, the outcome in assay [5] and in assay [3] was inactive.

As for `C[C@H]1CCCN1[C@H](CCCOc1ccccc1)c1ccc(-c2ccc(CN3CCCCC3)cc2)cc1`, the Ki at Histamine H3 receptor [1] was 6.61 nM; at Histamine H4 receptor, at least 31600 nM; on Histamine H3 receptor [2], 0.513 nM. Besides, on Histamine H3 receptor [4], the pKb was determined as 8.48. In addition, the inhibition result in assay [7] is “inactive”. Further, the result in assay [5] and in assay [3] was inactive.

Take `CN(C)C(Cc1ccccc1)c1ccc(-c2ccc(CN3CCCCC3)cc2)cc1` (racemic): the Ki on Histamine H3 receptor [1] was 30.2 nM; on Histamine H4 receptor, at least 31600 nM; at Histamine H3 receptor [2], 16.6 nM. Also, at Histamine H3 receptor [4], the pKb was found to be 7.56. Also, the outcome in assay [5] and in assay [3] was inactive.

On to `COCCC[C@H](c1ccc(-c2ccc(CN3CCCCC3)cc2)cc1)N1CCC[C@@H]1C`, for which the Ki on Histamine H3 receptor [1] was 1.48 nM; on Histamine H4 receptor it was at least 31600 nM; on Histamine H3 receptor [2], 2 nM. Besides, the pKb on Histamine H3 receptor [4] stood at 9.64. Moreover, the result in assay [5] and in assay [3] was inactive.

With `c1ccc(CC(c2ccc(-c3ccc(CN4CCCCC4)cc3)cc2)N2CCCCC2)cc1` (racemic), the values for the Ki on Histamine H3 receptor [1], on Histamine H4 receptor and at Histamine H3 receptor [2] were 112 nM, at least 31600 nM and 19.1 nM, respectively. Moreover, the negative logarithm of the Kb (pKb) at Histamine H3 receptor [4] turned out to be 8.3. Moreover, the result in assay [5] and in assay [3] was inactive.

For the compound `CCCCC(c1ccc(-c2ccc(C)cc2)cc1)N1CCCCC1` (racemic), the figures for the Ki on Histamine H3 receptor [1], on Histamine H4 receptor and at Histamine H3 receptor [2] were 43700 nM, at least 31600 nM and 13500 nM, respectively. The outcome in assay [3] was inactive.

Consider `c1cc(-c2ccc(CN3CCCCC3)cc2)ccc1CN1CCCCC1`, for which the pKb at Histamine H3 receptor [4] stood at 8.77.

`C[C@H]1CCCN1Cc1ccc(-c2ccc(CN3CCCCC3)cc2)cc1`: the results for the Ki at Histamine H3 receptor [1], at Histamine H4 receptor and at Histamine H3 receptor [2] were 0.372 nM, at least 31600 nM and 0.661 nM, respectively. For the same compound, the negative logarithm of the Kb (pKb) at Histamine H3 receptor [4] came out at 9.46. Further, the outcome in assay [5] and in assay [3] was inactive.

Regarding `CCCC[C@@H](c1ccc(-c2ccc(CN3CCCCC3)cc2)cc1)N1CCC[C@@H]1C`, the Ki on Histamine H3 receptor [1] was 1.41 nM; at Histamine H4 receptor it was at least 31600 nM; at Histamine H3 receptor [2] it was 1.26 nM. For the same compound, the pKb at Histamine H3 receptor [4] is 8.37. The outcome in assay [5] and in assay [3] was inactive.

Turning to `COc1ccc(OCCC[C@@H](c2ccc(-c3ccc(CN4CCCCC4)cc3)cc2)N2CCC[C@@H]2C)cc1`, the Ki at Histamine H3 receptor [1] was 2.09 nM; on Histamine H4 receptor, at least 31600 nM; on Histamine H3 receptor [2] it was 2.04 nM. The pKb at Histamine H3 receptor [4] is 8.71. Further, the outcome in assay [5] and in assay [3] was inactive.

`CCCC[C@@H](c1ccc(-c2ccc(CN3CCCCC3)cc2)cc1)N1CCC[C@H]1C`: the figures for the Ki on Histamine H3 receptor [1], on Histamine H4 receptor and on Histamine H3 receptor [2] were 16.2 nM, at least 31600 nM and 2.34 nM, respectively. The pKb at Histamine H3 receptor [4] was 8.58. The outcome in assay [5] and in assay [3] was inactive.

In the case of `C[C@H]1CCCN1[C@@H](CCCOc1ccccc1)c1ccc(-c2ccc(CN3CCCCC3)cc2)cc1`, the Ki was 4.68 nM on Histamine H3 receptor [1], at least 31600 nM on Histamine H4 receptor and 2.57 nM on Histamine H3 receptor [2]. For the same compound, the pKb on Histamine H3 receptor [4] was determined as 9.15. The outcome in assay [5] and in assay [3] was inactive.

Turning to `CCCC[C@H](c1ccc(-c2ccc(CN3CCCCC3)cc2)cc1)N1CCC[C@@H]1C`, the Ki at Histamine H3 receptor [1] was 8.71 nM; at Histamine H4 receptor, at least 31600 nM; at Histamine H3 receptor [2] it was 1.55 nM. Moreover, the pKb at Histamine H3 receptor [4] stood at 8.81. Moreover, the result in assay [5] and in assay [3] was inactive.
